Source: ChEMBL document CHEMBL3603830, “Synthesis and structure-activity relationship of uracil nucleotide derivatives towards the identification of human P2Y6 receptor antagonists” (Bioorg Med Chem, 2015)
The source made the active and inactive calls. No cut-off for these calls is given here.

Assays:
[1] = molecular target: T1, NPP1 (ectonucleotide pyrophosphatase/phosphodiesterase family member 1) (Homo sapiens, UniProt P22413); assay: Drug metabolism assessed as human NPP1-mediated compound hydrolysis at 100 uM after 2 hrs by HPLC analysis relative to UDP-treated control; type: ADME; settings: human NPP1 enzyme, read-out: Drug metabolism
T1 sequence (P22413 whole entry): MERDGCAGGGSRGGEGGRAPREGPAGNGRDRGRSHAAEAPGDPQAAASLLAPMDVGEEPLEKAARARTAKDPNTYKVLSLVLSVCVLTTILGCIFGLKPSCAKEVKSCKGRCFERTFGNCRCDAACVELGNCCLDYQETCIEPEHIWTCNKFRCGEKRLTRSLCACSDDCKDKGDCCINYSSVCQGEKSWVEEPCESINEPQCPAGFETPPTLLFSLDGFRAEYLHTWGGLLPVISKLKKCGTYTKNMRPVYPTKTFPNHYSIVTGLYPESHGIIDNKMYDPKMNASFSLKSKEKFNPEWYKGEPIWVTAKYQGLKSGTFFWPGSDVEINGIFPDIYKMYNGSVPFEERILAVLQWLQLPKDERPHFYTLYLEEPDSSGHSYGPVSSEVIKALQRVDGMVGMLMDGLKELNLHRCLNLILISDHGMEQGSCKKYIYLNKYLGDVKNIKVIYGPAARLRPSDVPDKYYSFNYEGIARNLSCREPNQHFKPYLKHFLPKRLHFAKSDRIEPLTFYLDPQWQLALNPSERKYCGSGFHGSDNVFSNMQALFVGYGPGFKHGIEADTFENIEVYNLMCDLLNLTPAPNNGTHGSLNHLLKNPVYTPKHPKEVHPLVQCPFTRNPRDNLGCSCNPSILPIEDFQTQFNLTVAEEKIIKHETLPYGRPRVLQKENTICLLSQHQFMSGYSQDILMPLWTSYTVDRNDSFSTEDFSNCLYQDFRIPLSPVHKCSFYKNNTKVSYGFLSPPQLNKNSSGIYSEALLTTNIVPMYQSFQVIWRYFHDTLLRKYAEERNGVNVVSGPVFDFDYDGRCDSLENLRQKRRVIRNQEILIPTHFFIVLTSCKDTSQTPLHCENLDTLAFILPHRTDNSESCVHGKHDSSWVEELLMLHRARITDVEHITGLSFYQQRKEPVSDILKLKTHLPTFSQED
In short: (§1)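 Compound at 100 µM incubated at 37 °C with hNPP1 for 2 h or hNPP3 for 3 h, in buffer of 1 mM CaCl2, 200 mM NaCl, 10 mM KCl and 100 mM Tris, pH 8.5. Quenched with perchloric acid, neutralized to pH 7 with KOH, then C18 HPLC with isocratic TEAA (pH 7)/CH3CN. Degradation taken from the nucleoside monophosphate peak area minus control, relative to 100% UDP hydrolysis.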

P2Y purinoceptor 6 [2] = molecular target: T2, P2Y purinoceptor 6 (Homo sapiens, UniProt Q15077); assay: Antagonist activity at human recombinant P2Y6 receptor expressed in human 1321N1 cells assessed as inhibition of UDP-induced increase in intracellular calcium level at 100 uM incubated for 2 mins prior to UDP induction by fluo-4 dye-based spectrofluorometric analysis; type: functional, cell-based
In short: (§2)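 hP2Y6-R-expressing 1321N1 cells, Fluo-4/AM-loaded (1 µM, 25 min, 37 °C, then 25 min de-esterification) in HBSS with Ca2+/Mg2+, stirred in a cuvette with fluorescence at 488/520 nm. Analogue given 2 min before 1 µM UDP stimulation. Calcium calculated from Triton X-100/EDTA calibration. Two experiments in duplicate, mean ± SEM; one-way ANOVA against vehicle control.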

P2Y purinoceptor 6 [3] = molecular target: T2, P2Y purinoceptor 6; assay: Agonist activity at human recombinant P2Y6 receptor expressed in human 1321N1 cells assessed as induction of calcium release at 100 uM by fluo-4 dye-based spectrofluorometric analysis; type: functional, cell-based
In short: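 1321N1 astrocytoma cells stably expressing recombinant hP2Y6-R, trypsin/EDTA-detached, loaded with 1 µM Fluo-4/AM in HBSS (Ca2+/Mg2+) for 25 min at 37 °C, then de-esterified 25 min. Stirred suspension in a quartz cuvette, excitation 488 nm and emission 520 nm. Compound added, with UDP as control. Fmax from 0.1% Triton X-100 and Fmin from 50 mM EDTA; [Ca2+]i = Kd(F−Fmin)/(Fmax−F). Two experiments in duplicate.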

[4] = molecular target: T3, Ectonucleotide pyrophosphatase/phosphodiesterase family member 1 (Homo sapiens) (UniProt P22413); assay: Inhibition of human NPP1-mediated UDP hydrolysis at 100 uM after 2 hrs relative to UDP-treated control
T3 sequence (whole entry): T1 sequence (P22413 whole entry)
In short: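 21.44 µg hNPP1 extract pre-incubated 3 min at 37 °C in 1 mM CaCl2, 140 mM NaCl, 5 mM KCl and 50 mM Tris, pH 8.5. Reaction started with compound and UDP, each 100 µM final. Stopped after 2 h with ice-cold perchloric acid, neutralized with KOH, then HPLC. Compared with UDP-only reference samples. Mean ± S.D. of three experiments.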

[5] = molecular target: T4, Ectonucleotide pyrophosphatase/phosphodiesterase family member 3 (Homo sapiens) (UniProt O14638); assay: Inhibition of human NPP3-mediated UDP hydrolysis at 100 uM after 3 hrs relative to UDP-treated control
T4 sequence (whole entry): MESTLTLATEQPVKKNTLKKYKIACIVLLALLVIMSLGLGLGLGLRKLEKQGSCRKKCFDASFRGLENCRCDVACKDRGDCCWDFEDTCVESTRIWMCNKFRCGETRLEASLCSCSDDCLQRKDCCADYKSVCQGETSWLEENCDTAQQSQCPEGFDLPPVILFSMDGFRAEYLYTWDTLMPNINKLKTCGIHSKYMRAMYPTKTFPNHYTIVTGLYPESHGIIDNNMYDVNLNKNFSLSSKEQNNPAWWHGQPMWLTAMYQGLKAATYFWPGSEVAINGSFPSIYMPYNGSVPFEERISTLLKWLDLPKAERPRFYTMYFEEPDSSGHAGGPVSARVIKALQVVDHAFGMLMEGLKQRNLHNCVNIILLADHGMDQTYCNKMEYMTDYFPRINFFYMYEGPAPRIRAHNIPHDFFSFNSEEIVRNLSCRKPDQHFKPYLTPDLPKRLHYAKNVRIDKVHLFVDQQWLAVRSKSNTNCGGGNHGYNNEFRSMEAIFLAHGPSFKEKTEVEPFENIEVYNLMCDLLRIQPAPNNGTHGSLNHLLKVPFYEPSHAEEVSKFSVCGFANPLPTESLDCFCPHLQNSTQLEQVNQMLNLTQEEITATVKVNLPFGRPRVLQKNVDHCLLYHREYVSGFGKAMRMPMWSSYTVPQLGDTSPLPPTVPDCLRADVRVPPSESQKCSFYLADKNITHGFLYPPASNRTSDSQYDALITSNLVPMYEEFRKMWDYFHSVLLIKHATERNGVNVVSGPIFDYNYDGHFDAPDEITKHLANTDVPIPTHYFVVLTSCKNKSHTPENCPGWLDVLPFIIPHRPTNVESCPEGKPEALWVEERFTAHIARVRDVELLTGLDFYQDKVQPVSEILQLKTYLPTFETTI

[6] = molecular target: T5, NPP3 (ectonucleotide pyrophosphatase/phosphodiesterase family member 3) (Homo sapiens, UniProt O14638); assay: Drug metabolism assessed as human NPP3-mediated compound hydrolysis at 100 uM after 3 hrs by HPLC analysis relative to UDP-treated control; type: ADME; settings: human NPP3 enzyme, read-out: Drug metabolism; in short: as §1
T5 sequence (O14638 whole entry): T4 sequence (whole entry)

P2Y purinoceptor 6 [7] = molecular target: T2, P2Y purinoceptor 6; assay: Agonist activity at human recombinant P2Y6 receptor expressed in human 1321N1 cells assessed as increase in intracellular calcium level by fluo-4 dye-based spectrofluorometric analysis; type: functional, cell-based
In short: (§3)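 1321N1 cells stably expressing recombinant hP2Y6-R were trypsin/EDTA-detached, loaded with 1 µM Fluo-4/AM in HBSS (Ca2+/Mg2+) for 25 min at 37 °C, then held 25 min at 37 °C for de-esterification. Stirred cuvette suspension read at ex 488/em 520 nm after compound addition, with UDP as control. Fmax/Fmin set with 0.1% Triton X-100 then 50 mM EDTA; [Ca2+] = Kd(F−Fmin)/(Fmax−F).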

P2Y purinoceptor 6 [8] = molecular target: T2, P2Y purinoceptor 6; assay: Agonist activity at human recombinant P2Y6 receptor expressed in human 1321N1 cells assessed as increase in intracellular calcium level at 10 uM by fluo-4 dye-based spectrofluorometric analysis relative to UDP-treated control; type: functional, cell-based; in short: as §3
P2Y purinoceptor 6 [9] = molecular target: T2, P2Y purinoceptor 6; assay: Agonist activity at human recombinant P2Y6 receptor expressed in human 1321N1 cells assessed as increase in intracellular calcium level at >100 uM by fluo-4 dye-based spectrofluorometric analysis; type: functional, cell-based; in short: as §3
P2Y purinoceptor 6 [10] = molecular target: T2, P2Y purinoceptor 6; assay: Antagonist activity at human recombinant P2Y6 receptor expressed in human 1321N1 cells assessed as inhibition of UDP-induced increase in intracellular calcium level at 30 uM incubated for 2 mins prior to UDP induction by fluo-4 dye-based spectrofluorometric analysis; type: functional, cell-based; in short: as §2
[11] = molecular target: P2Y purinoceptor 2 (Homo sapiens) (UniProt P41231); assay: Agonist activity at human recombinant P2Y2 receptor expressed in human 1321N1 cells assessed as increase in intracellular calcium level by fluo-4 dye-based spectrofluorometric analysis; type: functional, cell-based
P2Y purinoceptor 6 [12] = molecular target: T2, P2Y purinoceptor 6; assay: Antagonist activity at human recombinant P2Y6 receptor expressed in human 1321N1 cells assessed as inhibition of UDP-induced increase in intracellular calcium level incubated for 2 mins prior to UDP induction by fluo-4 dye-based spectrofluorometric analysis; type: functional, cell-based; in short: as §2
P2Y purinoceptor 6 [13] = molecular target: T2, P2Y purinoceptor 6; assay: Agonist activity at human recombinant P2Y6 receptor expressed in human 1321N1 cells assessed as increase in intracellular calcium level at =>100 uM by fluo-4 dye-based spectrofluorometric analysis; type: functional, cell-based; in short: as §3
[14] = molecular target: P2Y purinoceptor 4 (Homo sapiens) (UniProt P51582); assay: Agonist activity at human recombinant P2Y4 receptor expressed in human 1321N1 cells assessed as increase in intracellular calcium level by fluo-4 dye-based spectrofluorometric analysis; type: functional, cell-based
Sequence of P2Y purinoceptor 4 (Homo sapiens) (P51582 whole entry): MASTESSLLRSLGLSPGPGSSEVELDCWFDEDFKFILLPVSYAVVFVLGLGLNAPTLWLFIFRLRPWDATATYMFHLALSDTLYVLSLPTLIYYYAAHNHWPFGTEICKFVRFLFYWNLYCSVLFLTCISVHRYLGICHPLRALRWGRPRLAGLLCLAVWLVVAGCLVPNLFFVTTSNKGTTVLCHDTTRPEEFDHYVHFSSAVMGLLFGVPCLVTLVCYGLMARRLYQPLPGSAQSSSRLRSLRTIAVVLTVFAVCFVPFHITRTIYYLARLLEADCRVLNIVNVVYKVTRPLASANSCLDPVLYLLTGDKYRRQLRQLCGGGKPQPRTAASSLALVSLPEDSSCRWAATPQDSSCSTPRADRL

T2 sequence (Q15077 whole entry): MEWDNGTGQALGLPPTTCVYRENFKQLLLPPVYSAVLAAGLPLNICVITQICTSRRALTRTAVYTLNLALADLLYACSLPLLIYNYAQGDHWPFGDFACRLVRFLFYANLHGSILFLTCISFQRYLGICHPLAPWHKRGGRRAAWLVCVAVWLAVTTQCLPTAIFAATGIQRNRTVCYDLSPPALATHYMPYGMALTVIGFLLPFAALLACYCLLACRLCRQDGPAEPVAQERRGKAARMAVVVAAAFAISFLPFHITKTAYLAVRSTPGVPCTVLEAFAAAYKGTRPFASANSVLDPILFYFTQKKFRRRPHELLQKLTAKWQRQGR
Sequence of P2Y purinoceptor 2 (Homo sapiens) (P41231 whole entry): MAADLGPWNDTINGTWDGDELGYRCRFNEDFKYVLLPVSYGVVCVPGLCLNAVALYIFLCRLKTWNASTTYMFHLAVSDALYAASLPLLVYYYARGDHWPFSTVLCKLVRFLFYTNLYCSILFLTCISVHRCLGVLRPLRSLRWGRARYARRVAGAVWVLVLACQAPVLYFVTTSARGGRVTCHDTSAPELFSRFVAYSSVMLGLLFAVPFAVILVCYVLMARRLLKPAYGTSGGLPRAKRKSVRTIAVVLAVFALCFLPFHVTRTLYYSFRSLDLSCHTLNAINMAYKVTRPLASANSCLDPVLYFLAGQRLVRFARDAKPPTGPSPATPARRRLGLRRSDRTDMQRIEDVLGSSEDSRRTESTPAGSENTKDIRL

Row | SMILES | inhibition (P2Y purinoceptor 6 [2]) | Activity (P2Y purinoceptor 6 [7]) | Activity (P2Y purinoceptor 6 [9]) | inhibition (P2Y purinoceptor 6 [10]) | further results
1 | COc1cn([C@@H]2O[C@H](COP(=O)(O)CS(=O)(=O)O)[C@@H](O)[C@H]2O)c(=O)[nH]c1=O | inactive | – | – | – | metabolised at 2 h, 100 µM [1]: 21.6%; Activity (P2Y purinoceptor 6 [3]): inactive; inhibition [4]: 48.4%; inhibition [5]: 10.5%; metabolised at 3 h, 100 µM [6]: 11%
2 | O=c1[nH]c(=O)n([C@@H]2O[C@H](COP(=O)(O)CP(=O)(O)O)[C@@H](O)[C@H]2O)cc1F | – | Active | – | – | –
3 | CC(C)c1cn([C@@H]2O[C@H](COP(=O)(O)CP(=O)(O)O)[C@@H](O)[C@H]2O)c(=O)[nH]c1=O | 24% | inactive | – | – | –
4 | COc1cn([C@@H]2O[C@H](COP(=O)(O)CP(=O)(O)O)[C@@H](O)[C@H]2O)c(=O)[nH]c1=O | – | – | – | – | Activity (P2Y purinoceptor 6 [8]): 27%
5 | O=c1[nH]c(=O)n([C@H]2C[C@H](OP(=O)(O)O)[C@@H](COP(=O)(O)O)O2)cc1F | – | – | Active | inactive | –
6 | O=c1[nH]c(=O)n([C@@H]2O[C@H](COP(=O)(O)C(Cl)(Cl)P(=O)(O)O)[C@@H](O)[C@H]2O)cc1F | – | Active | – | inactive | –
7 | O=c1ccn([C@@H]2O[C@H](COP(=O)(O)OS(=O)(=O)O)[C@@H](O)[C@H]2O)c(=O)[nH]1 | Active | – | – | – | Activity [11]: inactive; IC50 (P2Y purinoceptor 6 [12]): 112 µM; metabolised at 2 h, 100 µM [1]: 27.9%; Activity (P2Y purinoceptor 6 [13]): Active; metabolised at 3 h, 100 µM [6]: 28.3%; Activity [14]: inactive
8 | O=c1[nH]c(=O)n([C@H]2C[C@H](O)[C@@H](COP(=O)(O)CP(=O)(O)O)O2)cc1F | – | – | Active | inactive | –
9 | COc1cn([C@@H]2O[C@H](COP(=O)(O)C(F)(F)P(=O)(O)O)[C@@H](O)[C@H]2O)c(=O)[nH]c1=O | 40% | Active | Active | inactive | –
